Assay [1] relates to Erwinia amylovora. As to the kind of experiment: Antimicrobial activity against Erwinia amylovora 1501 after 24 hrs by spectrophotometry. The class given is functional. Conditions: Erwinia amylovora, 1501, 24 h. The essentials:
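Broth microdilution in Luria broth. Overnight culture from a single colony, grown at 28 °C (Ea1501, Psa) or 37 °C (E. coli, S. aureus), adjusted to OD600 0.6. Peptide dissolved in LB with 0.5% acetic acid as a dilution series; 50 μL peptide plus 50 μL culture per well, triplicates.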

Assay [2] has as its system Erwinia amylovora. In words: Antimicrobial activity against streptomycin-resistant Erwinia amylovora after 24 hrs by spectrophotometry. The class given is functional. An outline of the steps:
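Broth microdilution in Luria broth; overnight culture grown at 28 °C, adjusted to OD600 0.6, mixed 1:1 with a dilution series of peptide prepared in LB containing 0.5% acetic acid. Three replicates per concentration.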

A further assay relates to Pseudomonas syringae. As to the kind of experiment: Bactericidal activity against Pseudomonas syringae pv. actinidiae 16027 by time-kill assay. The assay is classed as functional, organism-based. An outline of the steps:
(§1)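 Time-kill assay. Overnight culture diluted in LB to mid-log phase, 10^5–10^8 CFU/mL; 100 μL added to 10 mL peptide in LB at 1×, 2×, 4× and 20× MIC. Incubated with shaking at 100 rpm, at 28 °C (Ea1501, Psa) or 37 °C (E. coli, P. aeruginosa, S. aureus). Samples at 0, 0.5, 1, 3, 6, 9 and 24 h serially diluted in 0.9% saline and plated; colonies counted after 24 h. Run in duplicate. Bactericidal means ≥2-log10 CFU/mL drop versus the no-antibiotic control.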

Assay [3] has as its system Staphylococcus aureus. In words: Bactericidal activity against Staphylococcus aureus at 4 to 20 times MIC after 3 hrs by time-kill assay. The class given is functional, organism-based. The essentials: as §1
For assay [4], the system named is Pseudomonas syringae pv. actinidiae. As to the kind of experiment: Antimicrobial activity against Pseudomonas syringae pv. actinidiae 16027 preformed biofilms at 5 to 10 uM after 24 hrs. The class given is functional. The essentials: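 Psa16027 biofilms formed 48 h without peptide, then washed. 100 μL of peptide (1, 5 or 50 μM) in LB, or LB alone, added and incubated a further 24 h at 28 °C. Crystal violet staining followed, with A560 estimation of biofilm mass and microscopy.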

The test system of assay [5] is Staphylococcus aureus. As to the kind of experiment: Inhibition of Staphylococcus aureus biofilm formation at 10 to 25 uM after 48 hrs. The assay is classed as functional, organism-based. The essentials:
(§2)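 P. aeruginosa or S. aureus biofilms grown 48 h on coverslips in 12-well plates, with peptide added at inoculation at 5, 10, 25, 50 or 100 μM. Coverslips rinsed, dried at 50 °C and stained with BacLight (SYTO 9/propidium iodide) for 25 min in the dark at room temperature. Examined by fluorescence microscopy at 1000×.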

Assay [6] relates to Pseudomonas aeruginosa. In words: Inhibition of Pseudomonas aeruginosa biofilm formation at 10 to 50 uM after 48 hrs. The class given is functional, organism-based. An outline of the steps:
as §2

Assay [7] deals with Pseudomonas aeruginosa. As to the kind of experiment: Antimicrobial activity against Pseudomonas aeruginosa assessed as outer membrane permeability at 0.5 to 100 uM measured after 1 min by N-phenylnaphthylamine uptake assay. The class given is functional, organism-based. An outline of the steps:
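Cells grown overnight in LB at 37 °C, then regrown to OD600 0.5, washed thrice and resuspended to OD600 0.5 in 10 mM phosphate buffer pH 7.0. Peptide (30 μL, 0.5–100 μM) added to 2.94 mL suspension, with NPN at 10 μM final. Fluorescence read at ex 350/em 420 nm, triplicate readings averaged.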

Assay [8] deals with Pseudomonas aeruginosa. In words: Antimicrobial activity against Pseudomonas aeruginosa assessed as perturbed cell membrane at 2 times MIC measured after 24 hrs by scanning electron microscopy. The assay is classed as functional, organism-based. An outline of the steps: (§3)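 Bacteria grown to OD600 0.3 in LB on glass slides for 24 h, then washed with 10 mM sodium phosphate pH 7.4. Treated 20 min with peptide in LB at twice the upper limit of its MIC, washed, and fixed in 4% glutaraldehyde 1 h. Dehydrated through graded ethanol, dried at 60 °C, platinum coated, and imaged by SEM at 10 kV.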

The subject of the next assay is Escherichia coli. In words: Antimicrobial activity against Escherichia coli assessed as perturbed cell membrane at 2 times MIC measured after 24 hrs by scanning electron microscopy. The assay is classed as functional, organism-based. An outline of the steps: as §3

Values after ≈ are worked out from the molar mass of the structure shown. Active and inactive are the calls of the source. Non-standard residues stand in square brackets, D forms with d. Residues, ends and D or L forms follow the SMILES beside them. ξ: configuration not given here. *: point of attachment. Hexanoyl(4ξ-Me) = CCC(C)CCC(=O)*; dDab = NCC[C@@H](N)C(=O)O; Dab = NCC[C@H](N)C(=O)O

In the case of `CCC(C)CCC(=O)N[C@H](CCN)C(=O)N[C@@H](CCN)C(=O)N[C@@H](CCN)C(=O)N[C@@H](CC(C)C)C(=O)N[C@H](Cc1ccccc1)C(=O)N[C@@H](CCN)C(=O)N[C@@H](CCN)C(=O)N[C@@H](CC(C)C)C(N)=O` (stereo partly drawn) ({Hexanoyl(4ξ-Me)}-[dDab][Dab][Dab]L[dF][Dab][Dab]L-NH2), the MIC (in general, the smallest concentration in the dilution series that meets the test's criterion for growth inhibition) against Erwinia amylovora [1] was determined as 2.5 µM (≈ 2.51 µg/mL); against Erwinia amylovora [2], 5 µM (≈ 5.02 µg/mL). For the same molecule, the Activity entry in the assay on Pseudomonas syringae is “Dose-dependent effect”. Further, the result (in the assay with Staphylococcus aureus [3]; in [4]; in the assay on Pseudomonas aeruginosa [7]; with Pseudomonas aeruginosa [8]; in the assay with Escherichia coli) was Active. Besides, the inhibition entry in the assay with Staphylococcus aureus [5] and with Pseudomonas aeruginosa [6] was “Active” throughout.

The values are drawn from ChEMBL document CHEMBL3616459, “Antimicrobial peptides with potential for biofilm eradication: synthesis and structure activity relationship studies of battacin peptides” (J Med Chem, 2015).
